Assay results collected from several papers.
Protocols differ between the studies behind these lines.
Target: NUAK family SNF1-like kinase 2 (NUAK2, Homo sapiens, UniProt Q9H093)
One construct used (Q9H093 1-628): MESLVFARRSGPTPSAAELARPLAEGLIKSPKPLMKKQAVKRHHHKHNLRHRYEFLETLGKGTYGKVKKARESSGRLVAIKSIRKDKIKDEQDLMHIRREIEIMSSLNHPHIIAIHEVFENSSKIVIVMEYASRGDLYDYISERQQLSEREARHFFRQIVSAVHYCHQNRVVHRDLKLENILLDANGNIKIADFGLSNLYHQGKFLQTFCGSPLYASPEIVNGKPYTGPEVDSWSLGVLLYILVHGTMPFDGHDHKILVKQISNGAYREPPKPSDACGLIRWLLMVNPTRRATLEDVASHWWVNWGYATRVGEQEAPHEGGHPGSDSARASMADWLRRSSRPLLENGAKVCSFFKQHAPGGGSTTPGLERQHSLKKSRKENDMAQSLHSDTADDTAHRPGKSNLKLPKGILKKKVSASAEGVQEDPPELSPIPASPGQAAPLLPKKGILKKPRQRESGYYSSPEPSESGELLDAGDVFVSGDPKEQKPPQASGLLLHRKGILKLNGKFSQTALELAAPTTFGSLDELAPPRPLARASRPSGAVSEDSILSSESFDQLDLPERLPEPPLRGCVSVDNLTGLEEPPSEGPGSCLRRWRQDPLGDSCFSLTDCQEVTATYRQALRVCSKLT

Structure (SMILES) | observed | method | concentration | remaining binding [%]
Cc1cnc(Nc2ccc(C(=O)N3CCC(N4CCCC4)CC3)cc2)nc1-c1cc2ccccc2s1 | binding | competition with immobilised ligand | 1 µM | 1
CN(CCCC(F)(F)F)c1nccc(-c2cnn3ncccc23)n1 | binding | – | 1 µM | 92
COc1ncc2cc3ccccc3nc2c1C#N | cell-free assay | competition with immobilised ligand | 5 µM | 100
CC(C)(C)c1ccc(-c2nc(CBr)nn2-c2cccc(O)c2)cc1 | cell-free assay | competition with immobilised ligand | 10 µM | 74
C[C@@H]1CN(c2ccc3ncc(-c4ccc5[nH]nc(C6CC6)c5c4)n3n2)C[C@H](C)O1 | binding | competition with immobilised ligand | 50 nM | 89
COc1cc(-c2cn(C3CCc4ccccc4N(CC(F)(F)F)C3=O)nn2)ccc1-n1ccc(C)n1 (stereo not shown) | cell-free assay | competition with immobilised ligand | 1 µM | 88
C[C@@H]1CCN(c2nccc(-c3cnn4ncccc34)n2)C1 | binding | – | 1 µM | 74
O=C(O)[C@H]1[C@H](Cn2nnc3ccccc3c2=O)CC[C@@H]1C(=O)c1ccc(OCCC2CCOCC2)cc1 | cell-free assay | competition with immobilised ligand | 1 µM | 100
CN(C)c1nccc(-c2cnn3ncccc23)n1 | binding | – | 1 µM | 100
Nc1c(C(=O)NCc2ccc(C(=O)NCCCC3CCCCC3)cc2)cnn1-c1ccccc1 | cell-free assay | competition with immobilised ligand | 0.1 µM | 100
N#Cc1ccccc1CSc1nnc2c(n1)[nH]c1ccccc12 | binding | competition with immobilised ligand | 10 µM | 93
COc1cnc(Nc2cccc(S(N)(=O)=O)c2)nc1N1CCN(c2ccccc2)C(=O)C1 | binding | competition with immobilised ligand | 1 µM | 54
CO[C@@H](C)c1c(Nc2ccc([C@@H](N(C)C(=O)C3CCS(=O)(=O)CC3)C(F)(F)F)cc2)cnc2cc(Cl)nn12 | cell-free assay | competition with immobilised ligand | 1 µM | 100
O=C(c1ccc(Nc2ncc(Cl)c(-c3cc4ccccc4s3)n2)cc1)N1CCC(N2CCCC2)CC1 | binding | competition with immobilised ligand | 1 µM | 0.8
Nc1ncc2c(n1)-c1c([nH]c3ccc(C#CC4CC4)cc13)CCCC2 | binding | competition with immobilised ligand | 1 µM | 92
O=C(c1ccc(Nc2nccc(-c3cc4ccccc4s3)n2)cc1)N1CCC(N2CCCC2)CC1 | binding | competition with immobilised ligand | 1 µM | 7.6
Cc1c(NC(=O)c2cc(C(N)=O)nc3cc(F)ccc23)c(C(F)(F)F)nn1Cc1ccc(C#N)cc1 | cell-free assay | competition with immobilised ligand | 1 µM | 83
N[C@@H]1CCN(c2nccc(-c3cnn4ncccc34)n2)C1 | binding | – | 1 µM | 100
C[C@H](NC(=O)c1cnc2n1[C@](C)(Cc1ccc(C#N)cc1)C(=O)N2c1cc(Cl)c(F)c(Cl)c1)C(=O)NC1(c2ccccn2)CC1 | cell-free assay | competition with immobilised ligand | 1 µM | 100
O=C(Nc1c[nH]nc1C(=O)NC1CCNCC1)c1cc(F)cc(F)c1 | binding | competition with immobilised ligand | 1 µM | 100
CN(C)c1ncc(F)c(-c2cnn3ncccc23)n1 | binding | – | 1 µM | 80
CNC(=O)Nc1ccc2c(c1)CC[C@@]21OC(=O)N(CC(=O)N(Cc2ccc(F)cc2)[C@@H](C)C(F)(F)F)C1=O | cell-free assay | competition with immobilised ligand | 1 µM | 74
